Laboratory results: ChEMBL document CHEMBL4765302, “Design, synthesis and biological evaluation of novel histone deacetylase1/2 (HDAC1/2) and cyclin-dependent Kinase2 (CDK2) dual inhibitors against malignant cancer” (Eur J Med Chem, 2020)
Calls of active or inactive are those of the source. The calls are words filed in the database; no cut-off is given here.

Tests used:
HCT-116 [1] = experiment: Antitumor activity against human HCT-116 cells xenografted in Balb/c mouse assessed as tumor growth inhibition at 100 mg/kg, ip administered for 21 days and measured on day 21 relative to control; assay type: functional; details: HCT-116, ip, 504 h, time 21 day, read-out: GI
Outline: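 HCT116 xenografts in BALB/c nude mice. Dosing started when tumours reached 100–300 mm³: intraperitoneal injection once daily for 21 days at 25, 50 or 100 mg/kg, versus blank. Body weight monitored. Tumour growth inhibition computed against blank.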

HCT-116 [2] = experiment: Induction of cell cycle arrest in human HCT-116 cells assessed as reduction in G0/G1 phase at 0.5 to 2 uM incubated for 24 hrs by PI staining based flow cytometry; assay type: functional; details: dose 0.5-2 µM
Outline: (§1)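 Treatment at 2, 1 and 0.5 μM for 24 h, alongside CS055 and roscovitine, against a DMSO (0.1 %) blank. Cells then stained with propidium iodide and analyzed by flow cytometry.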

[3] = Cmax in ICR mouse at 20 mg/kg, ip measured upto 24 hrs by LC-MS/MS analysis; details: in vivo
HeLa [4] = experiment: Induction of apoptosis in human HeLa cells assessed as early apoptotic cells at 2 uM incubated for 48 hrs by annexin V-FITC and PI staining based flow cytometry (reference value: 0.528 %); assay type: functional
NCI-H460 = experiment: Induction of apoptosis in human H460 cells assessed as apoptosis rate at 2 uM incubated for 48 hrs by annexin V-FITC and PI staining based flow cytometry relative to control; assay type: functional
Histone deacetylase 1 = Histone deacetylase 1 (Homo sapiens, UniProt Q13547); experiment: Potency index, ratio of IC50 of CS055 to IC50 of compound for inhibition of recombinant human HDAC1 using […] as substrate incubated for 10 mins followed by substrate addition and measured after 30 mins by fluorescence based assay
A-375 [5] = experiment: Induction of apoptosis in human A-375 cells assessed as necrotic cells at 2 uM incubated for 48 hrs by annexin V-FITC and PI staining based flow cytometry (reference value: 0.139 %); assay type: functional
HepG2 = experiment: Antiproliferative activity against human HepG2 cells assessed as reduction in cell growth incubated for 72 hrs by CCK-8 assay; assay type: functional, cell-based; details: HepG2, 72 h
Outline: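 IC50 by CCK-8 assay across five solid-tumour lines (HCT116, HepG2, H460, HeLa, A375). Run only for compounds chosen after the single-concentration screen, with CS055 and roscovitine as references.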

A-375 [6] = experiment: Induction of apoptosis in human A-375 cells assessed as necrotic cells at 0.5 uM incubated for 48 hrs by annexin V-FITC and PI staining based flow cytometry (reference value: 0.139 %); assay type: functional
A-375 [7] = experiment: Induction of apoptosis in human A-375 cells assessed as necrotic cells at 1 uM incubated for 48 hrs by annexin V-FITC and PI staining based flow cytometry (reference value: 0.139 %); assay type: functional
HeLa [8] = experiment: Induction of apoptosis in human HeLa cells assessed as viable cells at 0.5 uM incubated for 48 hrs by annexin V-FITC and PI staining based flow cytometry (reference value: 98.5 %); assay type: functional; details: read-out: Activity
A-375 [9] = experiment: Induction of apoptosis in human A-375 cells assessed as viable cells at 1 uM incubated for 48 hrs by annexin V-FITC and PI staining based flow cytometry (reference value: 96.3 %); assay type: functional; details: read-out: Activity
HeLa [10] = experiment: Induction of apoptosis in human HeLa cells assessed as necrotic cells at 0.5 uM incubated for 48 hrs by annexin V-FITC and PI staining based flow cytometry (reference value: 0.124 %); assay type: functional
HeLa [11] = experiment: Induction of cell cycle arrest in human HeLa cells assessed as G2/M phase at 0.5 uM incubated for 24 hrs by PI staining based flow cytometry (reference value: 7.89 %); assay type: functional; outline: as §1
HCT-116 [12] = experiment: Induction of apoptosis in human HCT-116 cells assessed as viable cells at 0.5 uM incubated for 48 hrs by annexin V-FITC and PI staining based flow cytometry (reference value: 93.9 %); assay type: functional; details: read-out: Activity

Sequence of Histone deacetylase 1 (Q13547 whole entry): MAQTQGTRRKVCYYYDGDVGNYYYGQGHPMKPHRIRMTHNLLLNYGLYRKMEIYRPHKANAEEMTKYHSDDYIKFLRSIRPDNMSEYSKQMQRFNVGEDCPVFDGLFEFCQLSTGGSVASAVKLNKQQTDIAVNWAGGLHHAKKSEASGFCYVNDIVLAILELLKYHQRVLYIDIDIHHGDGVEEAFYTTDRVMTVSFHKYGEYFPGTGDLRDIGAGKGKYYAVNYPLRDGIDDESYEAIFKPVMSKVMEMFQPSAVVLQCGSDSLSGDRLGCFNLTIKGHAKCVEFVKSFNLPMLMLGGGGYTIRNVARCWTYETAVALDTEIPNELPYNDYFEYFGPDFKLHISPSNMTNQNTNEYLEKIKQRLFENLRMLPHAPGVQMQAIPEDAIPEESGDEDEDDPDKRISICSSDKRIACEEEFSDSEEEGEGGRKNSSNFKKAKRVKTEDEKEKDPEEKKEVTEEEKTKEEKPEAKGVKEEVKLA

Which results are given for `Cc1ccc(Nc2nc(Cl)nc3c2ncn3Cc2ccc(C(=O)Nc3ccccc3N)cc2)cc1`?
inhibition in vivo at 100 mg/kg (HCT-116 [1]): 44%; Activity (HCT-116 [2]): Active; Cmax [3]: 1360 ng/mL; Activity (HeLa [4]): 8.26%; Activity (NCI-H460): 59.1%; Ratio IC50 (Histone deacetylase 1): 3; Activity (A-375 [5]): 0.453%; IC50 (HepG2): 860 nM; Activity (A-375 [6]): 0.852%; Activity (A-375 [7]): 0.566%; viability at 0.5 µM (HeLa [8]): 89.9%; viability at 1 µM (A-375 [9]): 8.06%; Activity (HeLa [10]): 0.31%; Activity (HeLa [11]): 51.85%; viability at 0.5 µM (HCT-116 [12]): 21.3%
